Data set [1] is described as follows: Hemolytic activity against human RBC assessed as hemolysis after 30 mins by colorimetric method. It is filed as ADME, cell-based, Erythrocyte. As to conditions: human red blood cells (erythrocytes). The procedure, abridged: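 Human erythrocytes washed twice in isotonic 172 mM Tris-HCl, pH 7.6; peptides dissolved in DMSO, diluted in buffer, two independent 10-step 2-fold series from 256 or 192 μg/mL. HC50 extrapolated as 50% hemolysis concentration.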

The nature of data set [2]: Therapeutic index, ratio of HC50 for human RBC to MIC for Escherichia coli DSM 1103. It is filed as toxicity. Particulars: human red blood cells versus Escherichia coli DSM 1103. In short, it runs like this:
(§1)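 Ratio of HC50 (RBC) to HeLa IC50 or to MIC against B. subtilis or E. coli; values measured in mg/mL and recalculated to μM, 2-fold dilution without curve fitting, accuracy within a factor of 2.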

In a further data set the test system is Bacillus subtilis. Put plainly: Antimicrobial activity against Bacillus subtilis DSM 347 after 22 hrs by resazurin dye based spectrophotometry. It is filed as functional. As to conditions: DSM 347, 22 h. The procedure, abridged: (§2)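 2-fold broth microdilution in Mueller–Hinton medium; peptide stocks 1024 μg/mL in 50% ethanol. Exponential-phase cultures diluted to OD550 0.2, then 1:100 (B. subtilis) or 1:1000 (E. coli), giving 5 × 10^5 CFU/mL per well. Incubated 22 h, 37 °C, static; then resazurin (0.2 mg/mL solution) added for 2 h at 37 °C, read visually and spectrophotometrically. Tested in both photoforms.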
A general note: Resazurin is reduced to fluorescent resorufin, in cell work by metabolically active cells.

The next data set concerns HepG2. The data set is described as follows: Cytotoxicity against human HepG2 cells assessed as reduction in cell viability after 24 hrs by MTT assay. The format is functional, cell-based. As to conditions: HepG2, 24 h. The procedure, abridged:
(§3)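 Cells were grown in DMEM with 10% FBS, 2 mM L-glutamine and 40 μg/mL gentamicin, seeded at about 5 × 10^4 cells/mL, and allowed 24 h adaptation (37 °C, 5% CO2). Peptides were then added for 24 h as 2-fold dilutions (open 256–0.5, closed 512–1 μg/mL), closed form handled under dim light. MTT was given for 4 h, formazan dissolved in DMSO and read at 570 nm. Four repetitions; IC50 extrapolated from viability curves.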
(In general: Tetrazolium assays rely on reduction of a dye to a coloured formazan, in cell work by metabolically active cells.)

In the next data set the test system is HeLa. Put plainly: Cytotoxicity against human HeLa cells assessed as reduction in cell viability after 24 hrs by MTT assay. The format is functional, cell-based. In short, it runs like this:
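HeLa cells seeded at about 5 × 10^4 cells/mL in DMEM with 10% FBS, 2 mM glutamine, gentamicin; 24 h adaptation (37 °C, 5% CO2), then 24 h peptide exposure. MTT 4 h, formazan in DMSO read at 570 nm. 2-fold series 256–0.5 (open) or 512–1 μg/mL (closed), four repetitions; IC50 extrapolated from killing curves. Closed form handled in dim light.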

Data set [3] can be described thus: Selective ratio of HC50 for human RBC to IC50 for human HeLa cells. The format is toxicity. Particulars: human red blood cells versus HeLa cells. In short, it runs like this:
as §1

A short description of data set [4]: Cytotoxicity against human MOR cells assessed as reduction in cell viability after 24 hrs by MTT assay. It is filed as functional, cell-based. In short, it runs like this:
as §3

A short description of data set [5]: Cytotoxicity against human doxorubicin-resistant MOR cells assessed as reduction in cell viability after 24 hrs by MTT assay. It is filed as functional, cell-based. The procedure, abridged:
as §3

Another data set concerns Escherichia coli. Put plainly: Antimicrobial activity against Escherichia coli DSM 1103 after 22 hrs by resazurin dye based spectrophotometry. The format is functional. As to conditions: DSM 1103, 22 h. In short, it runs like this:
as §2

A further data set deals with MIA PaCa-2. The data set is described as follows: Cytotoxicity against human MIAPaCa2 cells assessed as reduction in cell viability after 24 hrs by MTT assay. It is filed as functional, cell-based. As to conditions: MIA PaCa-2, 24 h. The procedure, abridged:
as §3

The subject of another data set is MCF7. The data set is described as follows: Cytotoxicity against human MCF7 cells assessed as reduction in cell viability after 24 hrs by MTT assay. The format is functional, cell-based. As to conditions: MCF7, 24 h. The procedure, abridged: as §3
The nature of data set [6]: Therapeutic index, ratio of HC50 for human RBC to MIC for Bacillus subtilis DSM 347. The format is toxicity. Particulars: human red blood cells versus Bacillus subtilis DSM 347. The procedure, abridged: as §1

The structures appear in SMILES notation. ≈ marks a conversion by molar mass, not a printed value.

As a reminder, the HC50 is the concentration giving 50% haemolysis. In general, MIC refers to the lowest concentration that inhibits growth of the organism. Broadly, the IC50 is the concentration at which inhibition is half-maximal. For `Cc1sc2cc1C1=C(CCC1)c1cc(sc1C)C(=O)[C@H]1CCCN1C(=O)[C@H](C(C)C)NC(=O)[C@H](CCCN)NC(=O)[C@H]([C@H](O)C(C)C)NC(=O)[C@@H]1CCCN1C(=O)[C@@H](Cc1ccccc1)NC(=O)[C@H](C(C)C)NC(=O)[C@H](CCCN)NC(=O)[C@H](C(C)C)NC2=O`, in [1], the HC50 at 0.5 h amounted to 20 µM. The selectivity ratio in [2] was 0.4; in data set [3] it was 2.2; in [6], 6.7. Also, the MIC in the data set with Bacillus subtilis is 3 µM (≈ 3.85 µg/mL); against Escherichia coli, 50 µM (≈ 64.1 µg/mL). For the same compound, the IC50 in the data set on HepG2 was determined as 5 µM; in the data set on HeLa, 9 µM; in data set [4], 5 µM; in data set [5], 5 µM; in the data set with MIA PaCa-2, 6 µM; in the data set with MCF7, 6 µM.
As to `CC(C)[C@@H]1NC(=O)C2=CC3=C4CCCC4=C4C=C(S[C@]4(C)[C@@]3(C)S2)C(=O)[C@H]2CCCN2C(=O)[C@H](C(C)C)NC(=O)[C@H](CCCN)NC(=O)[C@H]([C@H](O)C(C)C)NC(=O)[C@@H]2CCCN2C(=O)[C@@H](Cc2ccccc2)NC(=O)[C@H](C(C)C)NC(=O)[C@H](CCCN)NC1=O`, the HC50 at 0.5 h in data set [1] stood at 200 µM. Besides, the results for the selectivity ratio in data set [2], in data set [3] and in data set [6] were 2, 1.3 and 21.3, respectively. Also, the MIC against Bacillus subtilis was 9 µM (≈ 11.5 µg/mL); with Escherichia coli, 100 µM (≈ 128 µg/mL). For the same compound, the IC50 in the data set with HepG2 worked out at 100 µM; in the data set on HeLa it was 150 µM; in data set [4], 150 µM; in data set [5] it was 100 µM; in the data set with MIA PaCa-2, 150 µM; in the data set with MCF7, 150 µM.
Turning to `CC(C)[C@@H]1NC(=O)C2=CC3=C4CCCC4=C4C=C(S[C@]4(C)[C@@]3(C)S2)C(=O)[C@H]2CCCN2C(=O)[C@H](Cc2ccc(O)cc2)NC(=O)[C@H](CCCN)NC(=O)[C@H](C(C)C)NC(=O)[C@@H]2CCCN2C(=O)[C@@H](Cc2ccccc2)NC(=O)[C@H](Cc2ccc(O)cc2)NC(=O)[C@H](CCCN)NC1=O`, the HC50 at 0.5 h in [1] came to 11 µM. Besides, the selectivity ratio came to 0.1 in data set [2], 0.1 in data set [3] and 3.7 in data set [6]. Also, the MIC worked out at 3 µM (≈ 4.14 µg/mL) against Bacillus subtilis and 92 µM (≈ 127 µg/mL) in the data set on Escherichia coli. The IC50 in the data set on HeLa is 137 µM.
For `CC(C)C[C@@H]1NC(=O)[C@H](CCCCN)NC(=O)[C@H](C(C)C)NC(=O)C2=CC3=C4CCCC4=C4C=C(S[C@]4(C)[C@@]3(C)S2)C(=O)[C@H]2CCCN2C(=O)[C@H](CC(C)C)NC(=O)[C@H](CCCCN)NC(=O)[C@H](C(C)C)NC(=O)[C@H](CCCCN)NC(=O)[C@H](CC(C)C)NC(=O)[C@H](CCCCN)N(C)C(=O)[C@@H](Cc2ccccc2)NC(=O)[C@H](C(C)C)NC(=O)[C@H](CCCCN)NC1=O`, the HC50 at 0.5 h in [1] stood at 9 µM. Besides, the selectivity ratio in data set [2] turned out to be 1; in [3], 0.5; in data set [6], 9. Besides, the values for the MIC in the data set with Bacillus subtilis and against Escherichia coli were 1 µM (≈ 1.82 µg/mL) and 9 µM (≈ 16.4 µg/mL), respectively. For the same compound, in the data set with HeLa, the IC50 came to 18 µM.
Regarding `CC(C)[C@@H]1NC(=O)[C@H](CCCN)NC(=O)[C@H]([C@H](O)C(C)C)NC(=O)C2=CC3=C4CCCC4=C4C=C(S[C@]4(C)[C@@]3(C)S2)C(=O)[C@H]2CCCN2C(=O)[C@H](C(C)C)NC(=O)[C@H](CCCN)NC(=O)[C@H](C(C)C)NC(=O)[C@@H]2CCCN2C(=O)[C@@H](Cc2ccccc2)NC1=O`, in [1], the HC50 at 0.5 h came to 351 µM. The selectivity ratio in data set [2] came to 1.8; in [3], 1.2; in [6], 27. Also, the MIC with Bacillus subtilis was found to be 13 µM (≈ 16.7 µg/mL); with Escherichia coli it was 200 µM (≈ 257 µg/mL). In addition, the IC50 in the data set on HeLa was found to be 300 µM.
For `Cc1sc2cc1C1=C(CCC1)c1cc(sc1C)C(=O)[C@H]1CCCN1C(=O)[C@H]([C@@H](C)O)NC(=O)[C@H](C13CC4CC(CC(C4)C1)C3)NC(=O)[C@H](CCCN)NC(=O)[C@@H]1CCCN1C(=O)[C@@H](Cc1ccccc1)NC(=O)[C@H](CCCN)NC(=O)[C@H](C13CC4CC(CC(C4)C1)C3)NC(=O)[C@H](CCCN)NC2=O`, in [1], the HC50 at 0.5 h amounted to 4 µM. For the same compound, the selectivity ratio in data set [2] amounted to 0.2; in [3] it was 0.4; in data set [6] it was 2. Moreover, the figures for the MIC against Bacillus subtilis and against Escherichia coli were 2 µM (≈ 2.91 µg/mL) and 25 µM (≈ 36.3 µg/mL), respectively. The IC50 in the data set with HeLa amounted to 9 µM.

(Values after ChEMBL document CHEMBL4257585, “Structure-Activity Relationships of Photoswitchable Diarylethene-Based β-Hairpin Peptides as Membranolytic Antimicrobial and Anticancer Agents” (J Med Chem, 2018).)
